Experiment [1] relates to Mycobacterium tuberculosis. Put plainly: Antimicrobial activity against Mycobacterium tuberculosis after 8 days in aerobic condition by alamar blue assay. The format is functional. To be noted: 192 h. The method, boiled down:
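Replicating M. tb was tested in an 8-day microplate assay. Alamar blue was added on day 7 to measure growth. The MIC was taken as the lowest drug concentration giving >90% inhibition.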
(In general: Alamar Blue is a resazurin reagent that responds to reducing activity.)

In experiment [2] the test system is Mycobacterium tuberculosis. In words: Antimicrobial activity against Mycobacterium tuberculosis after 11 days under anaerobic condition by luminescence-based low oxygen recovery assay. It is filed as functional. The following applies: 264 h.
A further experiment has as its system Vero. In words: Cytotoxicity against african green monkey Vero cells after 72 hrs. It is filed as cell-based. To be noted: Chlorocebus sabaeus. The method, boiled down:
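VERO (CCL-81) monolayers exposed 72 h to 3-fold serial dilutions of compound. Viability read by tetrazolium dye reduction, product absorbance at 490 nm. Untreated cells set 0% inhibition, SDS-lysed cells 100% inhibition.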

The test system of experiment [3] is Mycobacterium tuberculosis. In words: Antimicrobial activity against Mycobacterium tuberculosis assessed as growth inhibition at 100 uM after 8 days under aerobic condition by alamar blue assay. It is filed as functional. To be noted: 192 h.
The test system of experiment [4] is Mycobacterium tuberculosis. Put plainly: Antimicrobial activity against Mycobacterium tuberculosis assessed as growth inhibition at 100 uM after 11 days under anaerobic condition by luminescence-based low oxygen recovery assay. It is filed as functional. The following applies: 264 h.

Converted amounts (≈) assume the structure as drawn.

For the compound `O=[N+]([O-])c1cn2c(n1)S(=O)(=O)CC(OCc1ccc(OC(F)(F)F)cc1)C2` (stereo unspecified), the MIC in experiment [1] was greater than 128 µM; in experiment [2], 89 µM (≈ 36.3 µg/mL). This compound came in with an IC50 in the experiment with Vero greater than 128 µM. Moreover, the inhibition at 100 µM in experiment [3] came out at 89%.
In experiment [1], `O=[N+]([O-])c1nc2n(n1)C[C@H](OCc1ccc(OCc3ccccc3)cc1)CO2` displayed an MIC greater than 128 µM. Also, the inhibition at 100 µM in experiment [3] was 18%.
With `O=[N+]([O-])c1cn2c(n1)CCC(OCc1ccc(OC(F)(F)F)cc1)C2` (stereo unspecified), the MIC in experiment [1] was 126 µM (≈ 45 µg/mL); in experiment [2], greater than 128 µM. For the same compound, in experiment [4], the inhibition at 100 µM worked out at 75%.
Take `O=[N+]([O-])c1cn2c(n1)[S+]([O-])CC(OCc1ccc(OCc3ccccc3)cc1)C2` (stereo unspecified): the MIC in experiment [1] and in experiment [2] was greater than 128 µM throughout. This compound had an IC50 in the experiment on Vero of 63 µM. Further, the results for the inhibition at 100 µM in experiment [3] and in experiment [4] were 23% and 20%, respectively.
With `O=[N+]([O-])c1cn2c(n1)[S+]([O-])CC(OCc1ccc(OC(F)(F)F)cc1)C2` (stereo unspecified), the MIC in experiment [1] is greater than 128 µM; in experiment [2] it was 92 µM (≈ 36 µg/mL). The compound also yielded an IC50 in the experiment on Vero greater than 128 µM. In experiment [3], the inhibition at 100 µM was 87%.
`O=[N+]([O-])c1cn2c(n1)OCC(OCc1ccc(OCc3ccccc3)cc1)C2` (stereo unspecified): the IC50 with Vero is greater than 128 µM.
For the compound `CN1CC(OCc2ccc(OC(F)(F)F)cc2)Cn2nc([N+](=O)[O-])cc21` (stereo unspecified), the minimal inhibitory concentration (MIC) in experiment [1] and in experiment [2] was greater than 128 µM in each case. Besides, the IC50 in the experiment with Vero is greater than 128 µM. Moreover, the results for the inhibition at 100 µM in experiment [3] and in experiment [4] were 61% and 37%, respectively.
Turning to `O=[N+]([O-])c1cn2c(n1)SCC(OCc1ccc(OCc3ccccc3)cc1)C2` (stereo unspecified), the MIC in experiment [1] was determined as 1.1 µM (≈ 0.437 µg/mL); in experiment [2] it was 11 µM (≈ 4.37 µg/mL). The IC50 in the experiment with Vero is greater than 128 µM.
For the compound `O=[N+]([O-])c1cn2c(n1)NCC(OCc1ccc(OC(F)(F)F)cc1)C2` (stereo unspecified), the MIC in experiment [1] and in experiment [2] was greater than 128 µM each time. The inhibition at 100 µM in experiment [3] worked out at 63%; in experiment [4] it was 64%.
On to `O=[N+]([O-])c1cn2c(n1)SCC(OCc1ccc(OC(F)(F)F)cc1)C2` (stereo unspecified), for which the MIC was 1.1 µM (≈ 0.413 µg/mL) in experiment [1] and 13 µM (≈ 4.88 µg/mL) in experiment [2]. In the experiment on Vero, the IC50 was greater than 128 µM.
As for `CN1CC(OCc2ccc(OCc3ccccc3)cc2)Cn2nc([N+](=O)[O-])cc21` (stereo unspecified), the MIC in experiment [1] and in experiment [2] was greater than 128 µM in each case. The IC50 in the experiment with Vero was greater than 128 µM. For the same compound, the values for the inhibition at 100 µM in experiment [3] and in experiment [4] were 58% and 3%, respectively.
With `O=[N+]([O-])c1cn2c(n1)OCC(OCc1ccc(OC(F)(F)F)cc1)C2` (stereo unspecified), the IC50 in the experiment on Vero is greater than 128 µM.
For `O=[N+]([O-])c1cc2n(n1)CC(OCc1ccc(OCc3ccccc3)cc1)CN2` (stereo unspecified), the MIC in experiment [1] and in experiment [2] was greater than 128 µM in each case. For the same compound, the inhibition at 100 µM in experiment [3] turned out to be 55%; in experiment [4] it was 41%.
Turning to `O=[N+]([O-])c1cc2n(n1)CC(OCc1ccc(OC(F)(F)F)cc1)CN2` (stereo unspecified), the results for the MIC in experiment [1] and in experiment [2] were greater than 128 µM and 111 µM (≈ 39.8 µg/mL), respectively. Moreover, the inhibition at 100 µM in experiment [3] amounted to 61%.
In turn, `O=[N+]([O-])c1nc2n(n1)C[C@@H](OCc1ccc(OC(F)(F)F)cc1)CO2` showed an MIC in experiment [1] greater than 128 µM. Moreover, the IC50 in the experiment on Vero was greater than 128 µM. Moreover, in experiment [3], the inhibition at 100 µM came to 84%.
`O=[N+]([O-])c1cn2c(n1)CCC(OCc1ccc(OCc3ccccc3)cc1)C2` (stereo unspecified): the MIC in experiment [1] and in experiment [2] was greater than 128 µM each time. Also, the inhibition at 100 µM in experiment [3] came to 5%; in experiment [4], 49%.
Turning to `O=[N+]([O-])c1cn2c(n1)S(=O)(=O)CC(OCc1ccc(OCc3ccccc3)cc1)C2` (stereo unspecified), the MIC in experiment [1] and in experiment [2] was greater than 128 µM in each case. In addition, the IC50 in the experiment with Vero was greater than 128 µM. For the same compound, the inhibition at 100 µM in experiment [3] is 61%; in experiment [4], 79%.
Consider `O=[N+]([O-])c1cc2n(n1)CC(OCc1ccc(OCc3ccccc3)cc1)CO2` (stereo unspecified), for which the MIC in experiment [1] and in experiment [2] was greater than 128 µM throughout. The same compound came in with an IC50 with Vero of 82 µM. For the same compound, the figures for the inhibition at 100 µM in experiment [3] and in experiment [4] were 38% and 19%, respectively.
For `O=[N+]([O-])c1nc2n(n1)C[C@H](OCc1ccc(OC(F)(F)F)cc1)CO2`, the MIC in experiment [1] is greater than 128 µM. The compound also had an IC50 in the experiment with Vero greater than 128 µM. Moreover, in experiment [3], the inhibition at 100 µM worked out at 81%.
In experiment [1], `O=[N+]([O-])c1cc2n(n1)CC(OCc1ccc(OC(F)(F)F)cc1)CO2` (stereo unspecified) came in with a minimal inhibitory concentration (MIC) greater than 128 µM. Also, in the experiment on Vero, the IC50 was determined as 88 µM. Besides, the inhibition at 100 µM in experiment [3] turned out to be 89%; in experiment [4] it was 86%.

As usually defined, the MIC is the least concentration at which growth counts as inhibited. The term IC50 denotes the midpoint of a concentration-inhibition curve. Broadly, the inhibition is the change of the read-out against control, counted positive when it falls.

The record behind these values is ChEMBL document CHEMBL1143279, “Synthesis, reduction potentials, and antitubercular activity of ring A/B analogues of the bioreductive drug (6S)-2-nitro-6-{[4-(trifluoromethoxy)benzyl]oxy}-6,7-dihydro-5H-imidazo[2,1-b][1,3]oxazine (PA-824)” (J Med Chem, 2009).
